Results from article PMC8247328 (British Journal of Clinical Pharmacology, 2020).
Where a SMILES comes first, the peptide text is derived from it. [ ]: non-standard residue; d: D form.

How the values were obtained:
Type in all cases: in vivo, human
[1] = Plasma pharmacokinetics of SBT-020
Procedure, shortened: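 Dosing was subcutaneous once daily. In Part 1, 24-h plasma profiles were taken on day 1 and at steady state (day 7); Part 2 used steady-state troughs only. Plasma aliquots were spiked with 5% aqueous formic acid, and active-arm samples were assayed by validated LC-MS (LLOQ 2.5 ng/mL). Noncompartmental analysis set pre-Cmax values below LLOQ to zero and excluded post-Cmax ones.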

[2] = test system: patients with early stage HD; assay: Safety: treatment-emergent adverse events, laboratory, vital signs, ECG
Procedure, shortened: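 The trial was randomized and placebo-controlled in early HD. Part 1 gave 5, 15 or 25 mg subcutaneously once daily for 7 days (6 active, 2 placebo per cohort). Part 2 re-randomized patients 12:12 to 28 days. Adverse events, vitals, laboratory, ECG and physical examination were recorded on clinic days and at home visits (days 7, 14, 21 in Part 2). Plasma histamine was sampled 15 and 30 min post-dose.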

[3] = test system: peripheral blood mononuclear cells (PBMCs); assay: Mitochondrial membrane potential of PBMCs; settings: for Mitochondrial membrane potential (Delta psi), contrast vs placebo (95% CI) / Percentage of dysfunctional PMBCs, contrast vs placebo (95% CI): ANCOVA; for Mitochondrial membrane potential (Delta psi), LS mean: PBMCs
Procedure, shortened: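 Live PBMCs were stained with JC-1 and read by flow cytometry, FL-2 for healthy and FL-1 for dysfunctional mitochondria. A fraction of cells was treated with CCCP as uncoupled positive control, and ΔΨm was calculated from FL2/FL1 ratios ×100. Blood was drawn 1 h before dosing on day 1 and 1.5 h after the final dose on day 7 (Part 1), and 1.5 h post-dose on day 27 (Part 2). Analysis was mixed-model ANCOVA with baseline as covariate.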

[4] = test system: mitochondrial function in calf muscle; assay: Dynamic 31P-MRS of calf skeletal muscle; settings: Part 1; for PCr/ATP resting phase 31P‐MRS scan, LS mean / PCr/pi resting phase 31P‐MRS scan, LS mean / τPCr with 31P‐MRS, LS mean: n=6; for PCr/ATP resting phase 31P‐MRS scan, LS mean / PCr/pi resting phase 31P‐MRS scan, LS mean: day 7; for τPCr with 31P‐MRS, LS mean: day 7, 1.5 h post dose
Procedure, shortened: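 Calf muscle was scanned by dynamic 31P-MRS at 7 T with a surface coil and an MRI-compatible pedal ergometer, before, during and after exercise (pulse-acquire, 2-s resolution, flip 45°, 1 average). Pi, PCr and ATP peaks were integrated. τPCr came from a monoexponential fit, and pH from the PCr–Pi frequency difference. Scans were repeated after a 10-min break if end-exercise pH was <6.8. Outliers deviating >5% (up to 10%) were removed. Timing: screening and day 7 (Part 1), day −1 and day 27 (Part 2), 1.5 h post-dose. Analysis was ANCOVA; the posthoc split used the pre-dose median.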

[5] = Part 1, 5 mg s.c. once daily 7 d
[6] = Part 1, 5 mg s.c. once daily 7 d, n=6, day 7, 1.5 h post dose
[7] = Part 1, 15 mg s.c. once daily 7 d
[8] = Part 1, 25 mg s.c. once daily 7 d
[9] = Part 2, 25 mg s.c. once daily 28 d
[10] = Part 2, 25 mg s.c. once daily 28 d, n=11, day 27, 1.5 h post dose
[11] = 25 mg s.c. once daily 7 d, ANCOVA

SMILES: N=C(N)NCCC[C@@H](NC(=O)[C@@H](N)Cc1ccccc1)C(=O)N[C@@H](Cc1ccccc1)C(=O)N[C@@H](CCCCN)C(N)=O [SBT‐020, H‐Phe‐D‐Arg‐Phe‐Lys‐NH2] (H-F[dR]FK-NH2)
- Exposure higher between day 1 and day 7 ([1]; Part 1, 25‐mg dose cohort): approximately 10%
- Accumulation ([1]; Part 2, weekly trough samples, 28 days of daily 25 mg s.c.): did not accumulate
- Median percentage of extrapolated AUC ([1]; Part 1 day 7, 15‐mg cohort): less than 2%
- Apparent elimination half‐life ([1]; Part 1 day 7, 15‐mg cohort, mean): 3.94 h
- Median percentage of extrapolated AUC ([1]; Part 1 day 7, 25‐mg cohort): less than 2%
- Tmax ([1]; human, plasma, sc): ~1 h
- Dose proportionality of exposure ([1]; once daily subcutaneous administration): dose‐proportional exposure
- Overall safety ([2]; 5, 15, 25 mg s.c. once daily 7 d and 25 mg 28 d): safe in all dose levels
- Plasma histamine levels ([2]; 15 and 30 minutes after administration): not elevated
- Severity of injection site reactions ([2]; Parts 1 and 2, developed within a few minutes of dosing, resolved within the hour): mild
- Mitochondrial membrane potential (Delta psi), contrast vs placebo (95% CI) [3, 5]: 263.528 (−1151.3, 1678.31) P = .7001
- Percentage of dysfunctional PMBCs, contrast vs placebo (95% CI) [3, 5]: −1.980 (−3.819, −0.141) P = .0363%
- Percentage of dysfunctional PMBCs, LS mean [3, 6]: 3.82%
- Mitochondrial membrane potential (Delta psi), LS mean [3, 6]: 3162.27
- Mitochondrial membrane potential (Delta psi), contrast vs placebo (95% CI) [3, 7]: −16.375 (−1411.2, 1378.48) P = .9806
- Percentage of dysfunctional PMBCs, contrast vs placebo (95% CI) [3, 7]: −3.002 (−4.980, −1.025) P = .0051%
- Percentage of dysfunctional PMBCs, LS mean ([3]; Part 1, 15 mg s.c. once daily 7 d, n=6, day 7, 1.5 h post dose): 2.80%
- Mitochondrial membrane potential (Delta psi), contrast vs placebo (95% CI) [3, 8]: 1513.21 (114.067, 2912.36) P = .0356
- Percentage of dysfunctional PMBCs, contrast vs placebo (95% CI) [3, 8]: −2.052 (−3.894, −0.210) P = .0310%
- Percentage of dysfunctional PMBCs, LS mean ([3]; Part 1, 25 mg s.c. once daily 7 d, n=6, day 7, 1.5 h post dose): 3.75%
- Mean percentage of dysfunctional PBMCs after 7 days of treatment ([3]; Part 1, 5‐mg cohort, baseline mean 3.2): 3.4%
- Mean ∆Ψm after 7 days of treatment ([3]; Part 1, 5‐mg cohort, baseline mean 2956): 2948
- Mean percentage of dysfunctional PBMCs after 7 days of treatment ([3]; Part 1, 15‐mg cohort, baseline mean 4.3): 3.8%
- Mean ∆Ψm after 7 days of treatment ([3]; Part 1, 15‐mg cohort, baseline mean 3,316): 3,282
- Mean percentage of dysfunctional PBMCs after 7 days of treatment ([3]; Part 1, 25‐mg cohort, baseline mean 3.2): 3.4%
- Mean ∆Ψm after 7 days of treatment ([3]; Part 1, 25‐mg cohort, baseline mean 3715): 5279
- Mitochondrial membrane potential (Delta psi), contrast vs placebo (95% CI) [3, 9]: 1065.4 (−495.2, 2626.0) P = .17
- Percentage of dysfunctional PMBCs, contrast vs placebo (95% CI) [3, 9]: −0.75 (−3.93, 2.42) P = .62%
- Percentage of dysfunctional PMBCs, LS mean [3, 10]: 4.08%
- Mitochondrial membrane potential (Delta psi), LS mean [3, 10]: 4090.47
- Mean percentage of dysfunctional PBMCs after 28 days of treatment ([3]; Part 2, active group 25 mg, baseline mean 4.6): 4.2%
- Mean ∆Ψm after 28 days of treatment ([3]; Part 2, active group 25 mg, baseline mean 3770): 4124
- τPCr with 31P‐MRS, contrast vs placebo (95% CI) ([4]; 5 mg s.c. once daily 7 d, ANCOVA): 6.505 (−3.4601, 16.4696) P = .1844 s
- PCr/ATP resting phase 31P‐MRS scan, LS mean ([4]; 5 mg s.c. once daily 7 d): 3.7838
- PCr/pi resting phase 31P‐MRS scan, LS mean ([4]; 5 mg s.c. once daily 7 d): 9.9289
- τPCr with 31P‐MRS, LS mean ([4]; 5 mg s.c. once daily 7 d): 40.9016 s
- τPCr with 31P‐MRS, contrast vs placebo (95% CI) ([4]; 15 mg s.c. once daily 7 d, ANCOVA): 8.807 (−1.0294, 18.6436) P = .0757 s
- PCr/ATP resting phase 31P‐MRS scan, LS mean ([4]; 15 mg s.c. once daily 7 d): 3.8400
- PCr/pi resting phase 31P‐MRS scan, LS mean ([4]; 15 mg s.c. once daily 7 d): 11.5607
- τPCr with 31P‐MRS, LS mean ([4]; 15 mg s.c. once daily 7 d): 43.2040 s
- PCr/pi resting phase 31P‐MRS scan, contrast vs placebo (95% CI) [4, 11]: 0.7604 (−1.0773, 2.598) P = .3948
- τPCr with 31P‐MRS, contrast vs placebo (95% CI) [4, 11]: 5.477 (−5.5072, 16.4620) P = .3047 s
- PCr/ATP resting phase 31P‐MRS scan, LS mean ([4]; 25 mg s.c. once daily 7 d): 3.8510
